The source made the active and inactive calls. The calls are words filed in the database; no cut-off is given here.
Assays:
[1] = Inhibition of sheep brain dynamin 1 GTPase activity by malachite green GTPase assay; set-up: species or system Ovis aries
How it was run: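 Buffer: 5 mM Tris pH 7.4, 10 mM NaCl, 2 mM Mg2+, 0.05% Tween 80, leupeptin, PMSF. GTP 0.3 mM, 30 min at 37 °C. Stopped with EDTA, malachite green added, A650 read against a phosphate standard. IC50 is the mean of at least three experiments in duplicate.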

Ovis aries [2] = organism: Ovis aries; experiment: Inhibition of sheep brain dynamin 1 GTPase activity at 300 uM by malachite green GTPase assay
U2OS = experiment: Toxicity against human U2OS cells assessed as effect on cell morphology after 30 mins; assay type: cell-based; conditions: 0.5 h
Dynamin-2 (Homo sapiens) [3] = molecular target: T1, Dynamin-2 (Homo sapiens) (UniProt P50570); experiment: Inhibition of dynamin 2-mediated endocytosis internalization of Texas red-transferrin in human U2OS cells at 100 uM pretreated for 30 mins; assay type: cell-based
T1 sequence (whole entry): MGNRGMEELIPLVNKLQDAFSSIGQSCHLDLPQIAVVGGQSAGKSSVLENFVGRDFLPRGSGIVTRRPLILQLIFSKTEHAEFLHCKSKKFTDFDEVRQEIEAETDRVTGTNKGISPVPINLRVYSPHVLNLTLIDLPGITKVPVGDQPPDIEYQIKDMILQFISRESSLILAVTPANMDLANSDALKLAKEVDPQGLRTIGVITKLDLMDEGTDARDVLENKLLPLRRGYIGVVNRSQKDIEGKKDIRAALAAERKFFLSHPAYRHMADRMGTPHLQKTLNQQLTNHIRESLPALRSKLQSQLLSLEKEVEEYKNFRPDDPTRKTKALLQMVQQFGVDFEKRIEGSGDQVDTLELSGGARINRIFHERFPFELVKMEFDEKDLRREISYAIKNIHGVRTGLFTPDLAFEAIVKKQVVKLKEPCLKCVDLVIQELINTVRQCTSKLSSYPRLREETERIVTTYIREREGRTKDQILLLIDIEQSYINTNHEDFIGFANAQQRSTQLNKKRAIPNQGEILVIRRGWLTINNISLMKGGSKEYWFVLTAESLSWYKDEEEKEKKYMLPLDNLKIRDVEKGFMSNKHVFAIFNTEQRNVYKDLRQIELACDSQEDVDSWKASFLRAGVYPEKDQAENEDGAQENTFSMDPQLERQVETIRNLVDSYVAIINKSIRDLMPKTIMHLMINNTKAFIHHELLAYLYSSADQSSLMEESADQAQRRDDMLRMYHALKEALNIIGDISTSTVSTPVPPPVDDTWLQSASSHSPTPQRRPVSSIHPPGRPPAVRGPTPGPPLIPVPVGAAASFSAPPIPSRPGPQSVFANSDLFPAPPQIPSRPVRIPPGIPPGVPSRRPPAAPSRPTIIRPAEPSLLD
How it was run: (§1)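 U2OS cells in DMEM/10% FCS on fibronectin-coated wells, serum-starved overnight (16 h). Preincubated 30 min with drug or vehicle, then Tf-Texas Red 4 µg/mL for 8 min at 37 °C. Ice-cold acid wash (0.2 M acetic acid/0.5 M NaCl, pH 2.8) strips surface Tf. Cells fixed in 4% PFA and DAPI-stained, and internalized Tf-TxR imaged by fluorescence microscopy. Final DMSO at most 1%.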

Dynamin-2 (Homo sapiens) [4] = molecular target: T1, Dynamin-2 (Homo sapiens); experiment: Inhibition of dynamin 2-mediated endocytosis internalization of Texas red-transferrin in human U2OS cells at 30 uM pretreated for 30 mins; assay type: cell-based; how it was run: as §1
[5] = Toxicity against human fibroblasts assessed as cell viability at 10 uM by trypan blue exclusion method; assay type: cell-based, Fibroblast; conditions: read-out: Activity
How it was run: (§2)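 Cells seeded at 1 × 10⁵ per 10 cm dish. From 24 h after seeding, exposed continuously for 7 days to drug (10 µM) or 0.5% DMSO vehicle. Floating and adherent cells collected, and viability scored by Trypan Blue exclusion on an automated analyzer. Cell lines: hTert breast stromal fibroblasts, two primary skin fibroblast lines, a primary myoblast line, NIH3T3.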

[6] = Toxicity against mouse NIH/3T3 cells assessed as cell viability at 10 uM by trypan blue exclusion method; assay type: cell-based, NIH3T3; conditions: read-out: Activity; how it was run: as §2
Ovis aries [7] = organism: Ovis aries; experiment: Uncompetitive inhibition of sheep brain dynamin 1 GTPase activity using variable GTP level by kinetic assay; assay type: tissue-based
How it was run: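 Malachite green Pi release assay with PS-stimulated sheep brain dynamin I (20 nM) at 37 °C for 30 min, with GTP substrate varied in the presence of inhibitor. Vmax and Km were obtained by nonlinear Michaelis–Menten fitting, then the data were replotted as Lineweaver–Burk to assign the inhibition mode.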

IC50 [1] [µM]	inhibition (Ovis aries [2])	SMILES	further results
	inactive	COc1ccc(CNC(=O)/C(C#N)=C/c2c(C)[nH]c3ccccc23)cc1	
10.1		CCCCCCCCCCNC(=O)/C(C#N)=C/c1c(C)n(CCN(C)C)c2ccccc12	Activity (U2OS): Non-toxic; Activity (Dynamin-2 (Homo sapiens) [3]): Active
	inactive	CN(C)CCn1cc(CC(=O)O)c2ccccc21	
1.3		CCCCCCCCNC(=O)/C(C#N)=C/c1cn(CCCN(C)C)c2ccccc12	Activity (Dynamin-2 (Homo sapiens) [4]): Active; Activity (U2OS): Non-toxic; Activity (Dynamin-2 (Homo sapiens) [3]): Active; viability at 10 µM [5]: > 98%; viability at 10 µM [6]: > 98%
	inactive	Cc1c(C=O)c2ccccc2n1CCCN(C)C	
	inactive	CCNC(=O)/C(C#N)=C/c1c(C)n(CCCN(C)C)c2ccccc12	
7.69		CCCCCCNC(=O)/C(C#N)=C/c1c(C)n(CCN(C)C)c2ccccc12	
	inactive	CCCCCCNC(=O)/C(C#N)=C/c1c(C)[nH]c2ccccc12	
	inactive	CCCCNC(=O)/C(C#N)=C/c1c(C)n(CCCN(C)C)c2ccccc12	
	inactive	CCNC(=O)/C(C#N)=C/c1c(C)n(CCN(C)C)c2ccccc12	
131		CN(C)CCn1cc(CCC(=O)O)c2ccccc21	
52		CCCCCCCCCCCCCCNC(=O)/C(C#N)=C/c1c(C)n(CCCN(C)C)c2ccccc12	
9.05		CCCCCCCCNC(=O)/C(C#N)=C/c1c(C)n(CCN(C)C)c2ccccc12	Activity (U2OS): Non-toxic; Activity (Dynamin-2 (Homo sapiens) [3]): Active
	inactive	CCCCCCCCCCCCCCNC(=O)/C(C#N)=C/c1c(C)[nH]c2ccccc12	
	inactive	CCCNC(=O)/C(C#N)=C/c1c(C)n(CCN(C)C)c2ccccc12	
	inactive	CCCCCCCCCCCCNC(=O)/C(C#N)=C/c1c(C)[nH]c2ccccc12	
	inactive	Cc1[nH]c2ccccc2c1/C=C(\C#N)C(=O)NCc1ccccc1	
100		CN1CCCC1CCn1cc(C2=C(c3c[nH]c4ccccc34)C(=O)NC2=O)c2ccccc21 (centres undefined)	
300		Cc1c(/C=C(\C#N)C(=O)NC2CCCCC2)c2ccccc2n1CCN(C)C	
	inactive	CCNC(=O)/C(C#N)=C/c1c(C)[nH]c2ccccc12	
	inactive	CCCNC(=O)/C(C#N)=C/c1c(C)n(CCCN(C)C)c2ccccc12	

The next lines start with the compound.

SMILES	IC50 [1] [µM]	inhibition (Ovis aries [2])	further results
Cc1c(/C=C(\C#N)C(=O)NCc2ccccc2)c2ccccc2n1CCCN(C)C	201		
COc1ccc(CNC(=O)/C(C#N)=C/c2c(C)n(CCCN(C)C)c3ccccc23)cc1	222		
CCCCCCCCCCNC(=O)/C(C#N)=C/c1c(C)[nH]c2ccccc12		inactive	
Cc1cc2ccccc2n1CCCN(C)C	300		
CCCCCCCCCCCCCCNC(=O)/C(C#N)=C/c1c(C)n(CCN(C)C)c2ccccc12	38		
CCCCCCCCCCCCNC(=O)/C(C#N)=C/c1c(C)n(CCN(C)C)c2ccccc12	32		
Cc1cc2ccccc2n1CCN(C)C	300		
CN(C)CCCn1ccc2ccccc21	300		
Cc1c(/C=C(\C#N)C(=O)NCc2ccccc2)c2ccccc2n1CCN(C)C	196		
Cc1c(C=O)c2ccccc2n1CCN(C)C		inactive	
CCCCCCCCNC(=O)/C(C#N)=C/c1c(C)[nH]c2ccccc12		inactive	
CCCCNC(=O)/C(C#N)=C/c1c(C)[nH]c2ccccc12		inactive	
CCCCCCCCNC(=O)/C(C#N)=C/c1c(C)n(CCCN(C)C)c2ccccc12	3.33		Activity (Ovis aries [7]): Active; Activity (Dynamin-2 (Homo sapiens) [4]): Active; Activity (U2OS): Non-toxic; Activity (Dynamin-2 (Homo sapiens) [3]): Active
COc1ccc(CNC(=O)/C(C#N)=C/c2c(C)n(CCN(C)C)c3ccccc23)cc1	254		
CN(C)CCCn1cc(C2=C(c3c[nH]c4ccccc34)C(=O)NC2=O)c2ccccc21 [GF-109203]	100		
CCCCCCNC(=O)/C(C#N)=C/c1c(C)n(CCCN(C)C)c2ccccc12	6.62		Activity (U2OS): Non-toxic; Activity (Dynamin-2 (Homo sapiens) [3]): Active
CCCCNC(=O)/C(C#N)=C/c1c(C)n(CCN(C)C)c2ccccc12	300		
CN(C)CCCn1cc(CC(=O)O)c2ccccc21		inactive	
CCCNC(=O)/C(C#N)=C/c1c(C)[nH]c2ccccc12		inactive	
Cc1[nH]c2ccccc2c1/C=C(\C#N)C(=O)NC1CCCCC1		inactive	
Cc1c(/C=C(\C#N)C(=O)NC2CCCCC2)c2ccccc2n1CCCN(C)C	300		
CN(C)CCn1ccc2ccccc21	300		
CN(C)CCCn1cc(CCC(=O)O)c2ccccc21	143		
